Most compounds without a hit are left out; they make up all but 5.2% or so of the library.
PfM18AAP inh: PfM18AAP enzyme inhibition; recombinant PfM18AAP, H-Glu-NHMec fluorogenic cleavage; inhibition, % at 7.35 µM; hit rate 1.2% among 290,000; AID 1822;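 active means inhibition above the campaign mean inhibition over all tested compounds plus 3 SD, cut at about 28% in these data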;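 further: 0% = plate median of test compound wells and 100% = 2 mM ZnCl2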
EBNA-1 inhibitor: blocks EBNA-1 binding to DNA; EBNA-1 DNA binding, fluorescence polarization; inhibition, % at 14.8 µM; hit rate 0.34% among 300,000; in the data active means inhibition above about 28%
ALR H2O2 inh: human ALR oxidase inhibition via reduced H2O2. purified ALR, DTT oxidation, H2O2 HRP-luminol luminescence. AID 485317. hit rate 3.8% among 290,000. inhibition, % (no concentration beside the values). P55789;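 active means mean replicate inhibition above about 79%, with every replicate also reaching it, limit read from the data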
Target sequence (P55789 whole entry, looked up): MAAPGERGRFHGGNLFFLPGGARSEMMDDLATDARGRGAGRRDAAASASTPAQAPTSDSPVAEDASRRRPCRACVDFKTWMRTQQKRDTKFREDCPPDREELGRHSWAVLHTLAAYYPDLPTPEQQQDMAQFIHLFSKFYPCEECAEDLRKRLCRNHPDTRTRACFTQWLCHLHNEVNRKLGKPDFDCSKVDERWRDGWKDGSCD
core dimer inh: HCV core protein dimerization inhibition. TR-FRET GST/Flag-core106 dimerization, 1536-well. inhibition, % at 5 µM. hit rate 0.33% among 300,000. AID 1899;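 active means inhibition above the mean of all tested compounds plus 3 SD, set per screening campaign, cut at about 45% in these data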
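Assay system: tagged HCV core106 pair (GST and Flag); medium: KF-containing HEPES buffer, pH 7.45, DTT, CHAPS, BSA; also added: Eu donor and XL665 acceptor anti-tag antibodies; dosing: 5 µM single dose; timing: compound-protein-antibody incubation 4 h at 22.5 °C; signal: TR-FRET 671 and 617 nm emission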
NS3 helicase inh: HCV NS3 helicase inhibition; NS3 helicase DNA unwinding, Cy5 molecular beacon fluorescence; inhibition, % at 10.9 µM; hit rate 0.56% among 290,000; AID 1800;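 active means inhibition above the mean of all tested compounds plus 3 SD, set per campaign, cut at about 35% in these data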;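 further: 0% = DMSO wells and 100% = thioflavine S control wells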
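System: HCV NS3 helicase fragment; control set: DMSO and thioflavine S; technique: Cy5 fluorescence at 0 and 60 min, beacon hairpin quenching; reagent: beacon DNA duplex substrate plus ATP; replicates: singlicate; schedule: 1 h reaction at 25 °C, ATP-initiated; medium: MOPS buffer pH 6.5 with MgCl2, DTT, Tween20, BSA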
ZTA counter: blocks Epstein-Barr virus ZTA, an EBNA-1 counter-screen; ZTA-DNA binding, fluorescence polarization; hit rate 0.15% among 320,000; inhibition, % at 11 µM; AID 2234; in the data active means inhibition above about 33%
Target sequence (P03206 whole entry, looked up): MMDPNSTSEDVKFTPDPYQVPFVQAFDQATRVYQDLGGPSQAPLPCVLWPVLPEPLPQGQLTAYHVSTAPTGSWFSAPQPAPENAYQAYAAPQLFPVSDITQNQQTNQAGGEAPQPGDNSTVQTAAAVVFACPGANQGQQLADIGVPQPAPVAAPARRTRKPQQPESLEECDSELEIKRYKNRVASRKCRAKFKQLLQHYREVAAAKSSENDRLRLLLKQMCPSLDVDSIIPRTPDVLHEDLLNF
* = called active by the depositor; ! = not confirmed by another sample.

Results for Nc1ccc(C(=O)Nc2ccccc2C(=O)O)cc1 ?
PfM18AAP inh: -9.1; EBNA-1 inhibitor: 10.2; core dimer inh: -9.9; NS3 helicase inh: 3.1; ZTA counter: 3.2

How did Cc1cc(=S)[nH]c2c(C)cccc12 do in these assays?
PfM18AAP inh: 33.1*; EBNA-1 inhibitor: -2.2; ALR H2O2 inh: -3.0; core dimer inh: -1.3; NS3 helicase inh: -0.6; ZTA counter: 4.8

How did S=c1[nH]nc(COc2ccccc2)n1/N=C/c1ccc(Cl)c(Cl)c1 do in these assays?
PfM18AAP inh: 14.2; EBNA-1 inhibitor: -8.1; core dimer inh: 11.2; NS3 helicase inh: 11.8; ZTA counter: 6.3

Results for COc1cccc(-n2nnc3c(=O)n(Cc4ccc(C)cc4)cnc32)c1 ?
PfM18AAP inh: 0.7; EBNA-1 inhibitor: 2.4; ALR H2O2 inh: -3.0; core dimer inh: 6.0; NS3 helicase inh: -1.9; ZTA counter: 1.2

What do the screens show for `CC(=O)c1ccc(NC(=O)COC(=O)/C=C/c2cccs2)cc1`?
ALR H2O2 inh: 9.8

How did Cc1cccc(NC(=O)C2CC(O)CN2C(=O)Oc2ccccc2)c1 (stereo not given) do in these assays?
PfM18AAP inh: -10.4; EBNA-1 inhibitor: -6.0; ALR H2O2 inh: 1.6; core dimer inh: 8.9; NS3 helicase inh: -1.5; ZTA counter: -0.9

What do the screens show for `CCN1CCN(Cc2nc3cc(NC(=O)COc4ccc([N+](=O)[O-])cc4)ccc3n2C)CC1`?
PfM18AAP inh: -7.0; EBNA-1 inhibitor: -0.3; ALR H2O2 inh: -0.1; core dimer inh: -0.4; NS3 helicase inh: 2.0; ZTA counter: 0.2

What do the screens show for `COc1ccc(N(C)S(=O)(=O)c2cccc(C(=O)OCC(=O)c3c(N)n(C)c(=O)n(C)c3=O)c2)cc1`?
ALR H2O2 inh: -6.0

What do the screens show for `Cn1c(SCC(=O)Nc2sccc2C#N)nnc1-c1ccccc1`?
PfM18AAP inh: -6.0; EBNA-1 inhibitor: 6.8; ALR H2O2 inh: -1.7; core dimer inh: 48.5*; NS3 helicase inh: 8.3; ZTA counter: -1.1

How did COc1ccc(-c2csc(NC(=O)CSc3nc(C)cs3)n2)cc1 do in these assays?
PfM18AAP inh: -15.9; EBNA-1 inhibitor: 23.3; ALR H2O2 inh: -6.4; core dimer inh: -0.4; NS3 helicase inh: 3.8; ZTA counter: -4.3

Results for COc1cc(/C=N/NC(=O)c2cccc(NC(=O)c3ccccc3C)c2)ccc1O ?
PfM18AAP inh: 5.3; EBNA-1 inhibitor: 7.5; ALR H2O2 inh: 94.8*; core dimer inh: 1.1; NS3 helicase inh: -2.3; ZTA counter: -2.6

How did Cc1ccc2cc3cc(C(=O)NCCCN4CCCC4=O)oc3nc2c1 do in these assays?
PfM18AAP inh: -2.8; EBNA-1 inhibitor: 2.4; ALR H2O2 inh: 78.0*; core dimer inh: -4.1; NS3 helicase inh: -3.8; ZTA counter: -1.1

Results for CC(c1ccc(F)cc1)n1c(-c2cccs2)n[nH]c1=S (stereo not given) ?
PfM18AAP inh: 11.7; EBNA-1 inhibitor: 12.6; ALR H2O2 inh: 92.7*; core dimer inh: 2.7; NS3 helicase inh: 3.5; ZTA counter: 3.7

How did CCCC#CCN1CCN(C23CC4CC(CC(C4)C2)C3)CC1 do in these assays?
PfM18AAP inh: -0.7; EBNA-1 inhibitor: 4.8; ALR H2O2 inh: 1.6; core dimer inh: 3.2; NS3 helicase inh: -8.1; ZTA counter: 15.2

Results for C=CCc1cc(OC)ccc1OCC(O)CN1CCN(c2ccc(OC)cc2)CC1 (stereo not given) ?
PfM18AAP inh: 2.1; EBNA-1 inhibitor: -3.0; ALR H2O2 inh: 79.4*!; core dimer inh: -3.0; NS3 helicase inh: -24.0; ZTA counter: -0.1

What do the screens show for `COc1cccc2c(SCC(=O)N/N=C/c3ccccc3)cc(C)nc12`?
PfM18AAP inh: 3.3; EBNA-1 inhibitor: 6.3; ALR H2O2 inh: 98.6*; core dimer inh: 4.0; NS3 helicase inh: -8.5; ZTA counter: 10.2

What do the screens show for `COc1ccc(CNC(=O)CCSCc2ccccc2Cl)c(OC)c1`?
PfM18AAP inh: -2.3; EBNA-1 inhibitor: 0.9; ALR H2O2 inh: -18.7; core dimer inh: -3.8; NS3 helicase inh: 2.8; ZTA counter: -14.8

How did CC(C(=O)Nc1cc([N+](=O)[O-])ccc1Cl)N1CCN(c2ccc(O)cc2)CC1 (stereo not given) do in these assays?
PfM18AAP inh: 28.9*; EBNA-1 inhibitor: -3.9; core dimer inh: 37.9; NS3 helicase inh: 4.5; ZTA counter: 2.0

How did Cc1ccc(C(=O)Nc2cccnc2Cl)cc1Cl do in these assays?
PfM18AAP inh: -3.0; EBNA-1 inhibitor: 7.3; core dimer inh: 8.6; NS3 helicase inh: -19.6; ZTA counter: -0.7

Results for C=CCc1cc(/C=C2/NC(=O)N(CC(=O)OC)C2=O)cc(OC)c1O ?
PfM18AAP inh: 1.2; EBNA-1 inhibitor: -17.9; ALR H2O2 inh: 98.1*; core dimer inh: -5.8; NS3 helicase inh: -2.6; ZTA counter: -8.2

Results for COc1ccccc1NC(=O)CSc1nc2c(sc3ccccc32)c(=O)n1CCN(C)C ?
PfM18AAP inh: -24.0; EBNA-1 inhibitor: 9.8; ALR H2O2 inh: 99.1*; core dimer inh: 1.7; NS3 helicase inh: -17.0; ZTA counter: 4.7

What do the screens show for `CCc1c(C)nc(SCC(=O)Nc2ccc3c(c2)OCCO3)[nH]c1=O`?
PfM18AAP inh: 3.4; EBNA-1 inhibitor: -12.9; ALR H2O2 inh: 98.8*; core dimer inh: -2.4; NS3 helicase inh: 4.3; ZTA counter: -1.6

What do the screens show for `COC(=O)c1ccc(=O)c2nc3/c(=C/O)c(O)cc(=O)c3[nH]c12`?
PfM18AAP inh: 13.0; EBNA-1 inhibitor: 102.8*; ALR H2O2 inh: -4.4; core dimer inh: 23.2; NS3 helicase inh: 18.1; ZTA counter: 5.3

Results for COc1ccc(C)cc1NC(=O)c1cc2c(s1)CCC2 ?
PfM18AAP inh: 5.9; EBNA-1 inhibitor: -14.3; ALR H2O2 inh: 94.2*; core dimer inh: 4.6; NS3 helicase inh: -3.8; ZTA counter: -7.8

Results for O=C1CSC(=S)N1/N=C/c1cc(Br)ccc1O ?
PfM18AAP inh: 35.2*; EBNA-1 inhibitor: -7.2; ALR H2O2 inh: 97.6*; core dimer inh: 9.9; NS3 helicase inh: 27.4; ZTA counter: 7.8

Results for O=C(NC(=S)NNC(=O)c1ccc(Cl)cc1Cl)c1cccnc1 ?
PfM18AAP inh: 37.9*; EBNA-1 inhibitor: 1.5; core dimer inh: -1.2; NS3 helicase inh: -4.7; ZTA counter: -16.6

What do the screens show for `C/C(=N\S(=O)(=O)c1ccc(C)cc1)Nc1cc(C(C)C)c(O)cc1C`?
PfM18AAP inh: 29.1*; EBNA-1 inhibitor: -2.0; ALR H2O2 inh: 10.6; core dimer inh: 11.1; NS3 helicase inh: -3.0; ZTA counter: 17.0

Results for Cc1ccccc1NC(=O)CCC(=O)N/N=C/c1ccncc1 ?
EBNA-1 inhibitor: -6.4; ALR H2O2 inh: -12.5; core dimer inh: 4.0; ZTA counter: 13.5

What do the screens show for `O=C(COC(=O)c1nc(Cl)ccc1Cl)NNC(=O)c1cccs1`?
EBNA-1 inhibitor: -9.1; core dimer inh: 0.9; ZTA counter: -8.9

What do the screens show for `CCOC(=O)Cc1csc(NC(=O)CSc2nc(C)cc(C)n2)n1`?
ALR H2O2 inh: -12.1

Source: PubChem BioAssay (several laboratories)
